ChEMBL document CHEMBL1144664, “Design, synthesis, and SAR of new pyrrole-oxindole progesterone receptor modulators leading to 5-(7-fluoro-3,3-dimethyl-2-oxo-2,3-dihydro-1H-indol-5-yl)-1-methyl-1H-pyrrole-2-carbonitrile (WAY-255348)” (J Med Chem, 2008)
The source made the active and inactive calls. The rule behind the calls is not given here.

What was measured:
[1] = target: T1, Progesterone receptor (Homo sapiens, UniProt P06401); test: Antagonist activity at human PR expressed in human T47D cells assessed as inhibition of progesterone induced alkaline phosphatase; format: functional, cell-based
T1 sequence (P06401 whole entry): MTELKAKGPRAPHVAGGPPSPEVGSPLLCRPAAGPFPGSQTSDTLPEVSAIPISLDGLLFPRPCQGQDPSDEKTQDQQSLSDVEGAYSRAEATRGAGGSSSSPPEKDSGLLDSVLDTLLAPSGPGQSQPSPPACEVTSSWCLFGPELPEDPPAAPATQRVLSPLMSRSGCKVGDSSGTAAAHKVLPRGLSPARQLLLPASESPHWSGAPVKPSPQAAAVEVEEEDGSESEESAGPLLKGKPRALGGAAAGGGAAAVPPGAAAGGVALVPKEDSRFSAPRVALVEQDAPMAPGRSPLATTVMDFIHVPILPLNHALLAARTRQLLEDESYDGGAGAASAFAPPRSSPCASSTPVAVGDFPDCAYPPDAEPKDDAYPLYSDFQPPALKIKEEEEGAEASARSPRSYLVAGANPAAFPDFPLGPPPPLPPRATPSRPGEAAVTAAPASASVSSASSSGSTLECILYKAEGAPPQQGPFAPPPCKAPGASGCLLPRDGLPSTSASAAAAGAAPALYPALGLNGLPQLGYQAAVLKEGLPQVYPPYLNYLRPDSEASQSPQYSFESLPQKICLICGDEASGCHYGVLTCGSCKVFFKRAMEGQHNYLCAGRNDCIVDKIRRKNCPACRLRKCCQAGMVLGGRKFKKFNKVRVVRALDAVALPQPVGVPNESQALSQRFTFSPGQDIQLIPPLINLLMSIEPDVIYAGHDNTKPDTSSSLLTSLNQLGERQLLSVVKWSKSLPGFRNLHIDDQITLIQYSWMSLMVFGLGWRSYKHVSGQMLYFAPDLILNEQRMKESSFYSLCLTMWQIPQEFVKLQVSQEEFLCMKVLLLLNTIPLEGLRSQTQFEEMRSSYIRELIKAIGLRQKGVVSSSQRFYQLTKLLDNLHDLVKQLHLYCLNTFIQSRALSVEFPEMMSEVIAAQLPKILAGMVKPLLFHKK

[2] = Stability in rat liver microsome assessed as half life; format: ADME; conditions: liver microsomes
Method in brief: (§1)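 Female rat, cynomolgus monkey and human liver microsome stability; half-life (min) reported.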

[3] = Stability in cynomolgus monkey liver microsome assessed as half life; format: ADME, Macaca fascicularis; conditions: liver microsomes; method in brief: as §1
[4] = Half life in Sprague-Dawley rat at 5 mg/kg, po; format: ADME, organism-based; design: dose 5 mg/kg, route oral; conditions: in vivo
Method in brief: (§2)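 Female Sprague–Dawley rats dosed as 1-in-4 cassette or discrete studies. iv in DMSO/PEG200 20:80; po in aqueous 2% Tween 80/0.5% methyl cellulose. Parameters reported: C0, Cmax, t1/2, plasma clearance, Vss, AUC0-inf and %F.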

[5] = AUC (0 to infinity) in Sprague-Dawley rat at 5 mg/kg, po; format: ADME, organism-based; design: time infinity, dose 5 mg/kg, route oral; conditions: plasma
[6] = tested on: Cynomolgus monkey; test: Induction of early menses in cynomolgus monkey at 5 mg/kg, po; format: organism-based, Macaca fascicularis; design: dose 5 mg/kg, route oral; conditions: in vivo
[7] = Plasma clearance in cynomolgus monkey at […], iv; format: ADME, organism-based, Macaca fascicularis; design: dose 0.25 mg/kg, route intravenous
[8] = Volume of distribution at steady state in cynomolgus monkey at […], iv; format: ADME, organism-based, Macaca fascicularis; design: dose 0.25 mg/kg, route intravenous; conditions: in vivo, read-out: Vdss
[9] = Half life in cynomolgus monkey at 1 mg/kg, iv; format: ADME, organism-based, Macaca fascicularis; design: dose 1 mg/kg, route intravenous; conditions: in vivo
[10] = target: T2, Glucocorticoid receptor (Homo sapiens) (UniProt P04150); test: Antagonist activity at human GR ligand binding domain expressed in african green monkey COS7 cells in presence of Dexamethasone by Gal4 hybrid assay; format: cell-based; conditions: COS-7
T2 sequence (whole entry): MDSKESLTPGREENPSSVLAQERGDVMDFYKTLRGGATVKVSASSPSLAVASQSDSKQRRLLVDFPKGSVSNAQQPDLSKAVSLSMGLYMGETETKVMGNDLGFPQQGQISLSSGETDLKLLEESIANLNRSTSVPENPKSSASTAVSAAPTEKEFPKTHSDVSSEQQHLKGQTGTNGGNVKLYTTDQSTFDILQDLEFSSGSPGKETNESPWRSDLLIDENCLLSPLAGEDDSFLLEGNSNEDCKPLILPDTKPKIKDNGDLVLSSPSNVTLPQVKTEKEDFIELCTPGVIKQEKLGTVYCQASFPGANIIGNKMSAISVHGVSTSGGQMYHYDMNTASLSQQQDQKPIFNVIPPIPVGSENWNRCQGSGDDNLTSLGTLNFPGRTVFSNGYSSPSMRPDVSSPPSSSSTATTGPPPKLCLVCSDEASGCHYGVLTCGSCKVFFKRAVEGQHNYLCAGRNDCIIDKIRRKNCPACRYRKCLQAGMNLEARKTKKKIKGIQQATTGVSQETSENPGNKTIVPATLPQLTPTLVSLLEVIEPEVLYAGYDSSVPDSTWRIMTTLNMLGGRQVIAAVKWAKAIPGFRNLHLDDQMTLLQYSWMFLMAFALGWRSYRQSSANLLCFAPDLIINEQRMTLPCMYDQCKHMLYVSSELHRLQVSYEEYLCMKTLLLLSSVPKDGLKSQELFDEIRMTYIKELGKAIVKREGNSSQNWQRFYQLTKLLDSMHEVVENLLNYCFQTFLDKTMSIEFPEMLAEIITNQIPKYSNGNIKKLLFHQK

[11] = Drug level in Sprague-Dawley rat at 0.5 mg/kg, iv; format: ADME, organism-based; design: dose 0.5 mg/kg, route intravenous; conditions: in vivo; method in brief: as §2
[12] = AUC (0 to infinity) in Sprague-Dawley rat at 0.5 mg/kg, iv; format: ADME, organism-based; design: time infinity, dose 0.5 mg/kg, route intravenous; conditions: plasma
[13] = Plasma clearance in Sprague-Dawley rat at 1 mg/kg, iv; format: ADME, organism-based; design: dose 1 mg/kg, route intravenous; method in brief: as §2
[14] = Half life in cynomolgus monkey at 5 mg/kg, po; format: ADME, organism-based, Macaca fascicularis; design: dose 5 mg/kg, route oral; conditions: in vivo
[15] = AUC (0 to infinity) in cynomolgus monkey at 5 mg/kg, po; format: ADME, organism-based, Macaca fascicularis; design: dose 5 mg/kg, route oral, time infinity; conditions: plasma
[16] = Oral bioavailability in cynomolgus monkey at 5 mg/kg; format: ADME, organism-based, Macaca fascicularis; conditions: in vivo
[17] = tested on: Cynomolgus monkey; test: Inhibition of ovulation in cynomolgus monkey assessed as basal level of progesterone at 10 mg/kg; format: functional, organism-based; design: dose 10 mg/kg; conditions: Macaca fascicularis
Method in brief: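 Normally cycling cynomolgus monkeys dosed orally, daily at 1, 3 or 10 mg/kg (n=4–6) or vehicle (n=2), in 2% Tween 80/0.5% methylcellulose for 30 days from cycle day 2. Serum sampled three times weekly; progesterone measured by radioimmunoassay to detect a luteal-phase rise as the sign of ovulation.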

[18] = tested on: Rhesus monkey; test: Effect on ovulation rate of rhesus monkey; format: functional, organism-based; conditions: Macaca mulatta
Method in brief: (§3)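 Adult female rhesus macaques (n=3) with regular cycles dosed 10 mg/(kg·day) po in 2% Tween 80/0.5% methylcellulose with cherry flavoring for 28 days from cycle day 2. Serum estradiol and progesterone measured every 3 days. Necropsy on day 28. Uterine weights are of half the uterus; KI-67 and mitotic indices counted per 1000 cells. Values given as mean ± SE.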

[19] = tested on: Rhesus monkey; test: Effect on endometrium weight of rhesus monkey; format: functional, Macaca mulatta; method in brief: as §3
[20] = tested on: Rhesus monkey; test: Effect on endometrium thickness of rhesus monkey; format: functional, Macaca mulatta; method in brief: as §3
[21] = tested on: Rhesus monkey; test: Effect on functionalis KI67 assessed as number of KI67 labeled cells of rhesus monkey; format: functional, Macaca mulatta; method in brief: as §3
[22] = tested on: Rhesus monkey; test: Effect on myometrial weight of rhesus monkey; format: functional, Macaca mulatta; method in brief: as §3
[23] = tested on: Rhesus monkey; test: Effect on cell proliferation in rhesus monkey assessed as number of mitotic cells per 1000 cells

SMILES: Cn1c(C#N)ccc1-c1cc(F)c2c(c1)C(C)(C)C(=O)N2
- IC50 [1]: 5 nM
- half-life [2]: 0.433 h
- half-life [3]: 0.317 h
- half-life [4]: 9.3 h
- AUC(0-inf) [5]: 7150 ng·h/mL
- Activity [6]: 75%
- clearance [7]: 7 mL/min/kg
- Vd [8]: 3.9 L/kg
- half-life [9]: 7.8 h
- Activity [10]: inactive
- C0 [11]: 385 ng/mL
- AUC(0-inf) [12]: 1980 ng·h/mL
- clearance [13]: 4 mL/min/kg
- half-life [14]: 15.7 h
- AUC(0-inf) [15]: 5740 ng·h/mL
- bioavailability [16]: 49%
- Activity [17]: Active
- Activity [18]: inactive
- Activity [19]: 60 mg
- Activity [20]: 2.2 mm
- Activity [21]: 105
- Activity [22]: 1760 mg
- Activity [23]: 2.2
